Tests used:
[1] = system: Rattus norvegicus; assay: Anti-inflammatory activity in rat assessed as reduction in carrageenan-induced paw edema at 10 mg/kg, po measured after 5 hrs by plethysmographic method relative to control; assay type: functional; parameters: scale not given: the % may be the effect or the level left
How it was run: (§1)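 Rats; carrageenan in 0.9% saline injected into paw; compound suspended in 0.5% w/v CMC given orally 30 min after carrageenan, three graded doses per compound. Paw volume by plethysmograph before and at intervals after treatment; values at 5 h. % reduction in edema = (1 − Vt/Vc) × 100 versus carrageenan control; ED50 from the three graded doses; one-way ANOVA.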

[2] = system: Rattus norvegicus; assay: Ulcerogenicity in rat model of carrageenan-induced paw edema assessed as diameter of lesion in gastric wall at 2.5 mg/kg, po measured after 5 hrs; assay type: toxicity, organism-based; conditions: in vivo
How it was run: (§2)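 After oral dosing in 0.5% CMC in the carrageenan paw model, rats were killed by cervical dislocation. Stomachs were inflated with 2% formalin, immersed 10 min to fix, and opened along the greater curvature. Longest lesion diameters were summed as a total lesion score (mm) per animal and averaged per group. Rofecoxib served as negative control and indomethacin as positive control.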

[3] = Antioxidant activity of the compound in phosphate buffer at pH 6.6 assessed as potassium ferric cyanide ion reducing activity at 50 umol/ml after 20 mins by spectrophotometric method relative to control; assay type: functional; parameters: scale not given: the % may be the effect or the level left
How it was run: (§3)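 Methanolic sample (1.0–50.0 […], units as printed) mixed with 0.2 M phosphate buffer pH 6.6 and 1% K3Fe(CN)6, 50 °C for 20 min; cooled, 10% TCA added, aliquot diluted with water plus 0.1% FeCl3, 10 min stand. A700 read against a methanol control; triplicate. Reducing power (%) = [(Atest − Acontrol)/Atest] × 100; EC50 derived; ascorbic acid standard.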

[4] = Antioxidant activity of the compound in phosphate buffer at pH 6.6 assessed as potassium ferric cyanide ion reducing activity at 10 umol/ml after 20 mins by spectrophotometric method relative to control; assay type: functional; parameters: scale not given: the % may be the effect or the level left; how it was run: as §3
[5] = system: Rattus norvegicus; assay: Ulcerogenicity in rat model of carrageenan-induced paw edema assessed as diameter of lesion in gastric wall at 10 mg/kg, po measured after 5 hrs; assay type: toxicity, organism-based; conditions: in vivo; how it was run: as §2
[6] = Antioxidant activity of the compound in phosphate buffer at pH 6.6 assessed as potassium ferric cyanide ion reducing activity at 25 umol/ml after 20 mins by spectrophotometric method relative to control; assay type: functional; parameters: scale not given: the % may be the effect or the level left; how it was run: as §3
[7] = system: Rattus norvegicus; assay: Ulcerogenicity in rat model of carrageenan-induced paw edema assessed as diameter of lesion in gastric wall at 40 mg/kg, po measured after 5 hrs; assay type: toxicity, organism-based; conditions: in vivo; how it was run: as §2
[8] = Antioxidant activity of the compound in phosphate buffer at pH 6.6 assessed as potassium ferric cyanide ion reducing activity at 5 umol/ml after 20 mins by spectrophotometric method relative to control; assay type: functional; parameters: scale not given: the % may be the effect or the level left; how it was run: as §3
[9] = Antioxidant activity of the compound in phosphate buffer at pH 6.6 assessed as potassium ferric cyanide ion reducing activity at 2.5 umol/ml after 20 mins by spectrophotometric method relative to control; assay type: functional; parameters: scale not given: the % may be the effect or the level left; how it was run: as §3
[10] = system: Rattus norvegicus; assay: Anti-inflammatory activity in po dosed rat assessed as reduction in carrageenan-induced paw edema measured after 5 hrs by plethysmographic method; assay type: functional; how it was run: as §1
[11] = system: Rattus norvegicus; assay: Toxicity in rat model of carrageenan-induced paw edema assessed as behavioral changes at 2.5 to 40 mg/kg, po measured during compound dosing; assay type: organism-based; conditions: in vivo
[12] = system: Rattus norvegicus; assay: Anti-inflammatory activity in rat assessed as reduction in carrageenan-induced paw edema at 40 mg/kg, po measured after 5 hrs by plethysmographic method relative to control; assay type: functional; parameters: scale not given: the % may be the effect or the level left; how it was run: as §1
[13] = system: Rattus norvegicus; assay: Anti-inflammatory activity in rat assessed as reduction in carrageenan-induced paw edema at 2.5 mg/kg, po measured after 5 hrs by plethysmographic method relative to control; assay type: functional; parameters: scale not given: the % may be the effect or the level left; how it was run: as §1
[14] = Antioxidant activity of the compound in phosphate buffer at pH 6.6 assessed as potassium ferric cyanide ion reducing activity after 20 mins by spectrophotometric method; assay type: functional; how it was run: as §3
[15] = Antioxidant activity of the compound in phosphate buffer at pH 6.6 assessed as potassium ferric cyanide ion reducing activity at 1 umol/ml after 20 mins by spectrophotometric method relative to control; assay type: functional; parameters: scale not given: the % may be the effect or the level left; how it was run: as §3
[16] = system: Rattus norvegicus; assay: Ulcerogenicity in rat model of carrageenan-induced paw edema assessed as diameter of lesion in gastric wall at 75 mg/kg, po measured after 5 hrs; assay type: toxicity, organism-based; conditions: in vivo; how it was run: as §2
[17] = system: Rattus norvegicus; assay: Anti-inflammatory activity in rat assessed as reduction in carrageenan-induced paw edema at 5 mg/kg, po measured after 5 hrs by plethysmographic method relative to control; assay type: functional; parameters: scale not given: the % may be the effect or the level left; how it was run: as §1
[18] = system: Rattus norvegicus; assay: Ulcerogenicity in rat model of carrageenan-induced paw edema assessed as diameter of lesion in gastric wall at 5 mg/kg, po measured after 5 hrs; assay type: toxicity, organism-based; conditions: in vivo; how it was run: as §2
[19] = system: Rattus norvegicus; assay: Ulcerogenicity in rat model of carrageenan-induced paw edema assessed as diameter of lesion in gastric wall at 25 mg/kg, po measured after 5 hrs; assay type: toxicity, organism-based; conditions: in vivo; how it was run: as §2
[20] = system: Rattus norvegicus; assay: Anti-inflammatory activity in rat assessed as reduction in carrageenan-induced paw edema at 25 mg/kg, po measured after 5 hrs by plethysmographic method relative to control; assay type: functional; parameters: scale not given: the % may be the effect or the level left; how it was run: as §1
[21] = system: Rattus norvegicus; assay: Anti-inflammatory activity in rat assessed as reduction in carrageenan-induced paw edema at 75 mg/kg, po measured after 5 hrs by plethysmographic method relative to control; assay type: functional; parameters: scale not given: the % may be the effect or the level left; how it was run: as §1
[22] = system: Rattus norvegicus; assay: Toxicity in rat model of carrageenan-induced paw edema assessed as behavioral changes at 5 to 75 mg/kg, po measured during compound dosing; assay type: organism-based; conditions: in vivo
[23] = system: Rattus norvegicus; assay: Anti-inflammatory activity in rat assessed as reduction in carrageenan-induced paw edema at 30 mg/kg, po measured after 5 hrs by plethysmographic method relative to control; assay type: functional; parameters: scale not given: the % may be the effect or the level left; how it was run: as §1
[24] = system: Rattus norvegicus; assay: Ulcerogenicity in rat model of carrageenan-induced paw edema assessed as diameter of lesion in gastric wall at 30 mg/kg, po measured after 5 hrs; assay type: toxicity, organism-based; conditions: in vivo; how it was run: as §2

Structure (SMILES)	EC50 [14]	Activity [3]	Activity [4]	Activity [6]	Activity [8]	Activity [9]	ED50 [10]	Activity [15]	Activity [16]	Activity [17]	Activity [18]	Activity [19]	Activity [20]	Activity [21]	Activity [22]	other results
CCCc1nc2cc([N+](=O)[O-])ccc2[nH]1									0.32 mm	2.27%	0 mm	0.22 mm	6.82%	6.82%	Non-Toxic	
CCCCCn1c(CCC)nc2cc(N)ccc21	10.2 mM	67.3%	49%	60.1%	30.2%	18.7%	5.47 mg/kg	8.7%	1.06 mm	45.91%	0.27 mm	0.52 mm	54.36%	66.36%	Non-Toxic	
CCCCCCn1c(CCC)nc2cc(N)ccc21	10.3 mM	65.9%	48%	57.1%	34.5%	12.9%	5.16 mg/kg	6%	1.06 mm	33.13%	0.27 mm	0.52 mm	49.8%	69.13%	Non-Toxic	
CCCc1nc2ccccc2[nH]1							5.53 mg/kg		0.42 mm	0.45%	0.1 mm	0.2 mm	53.18%	77.27%	Non-Toxic	
CS(=O)(=O)c1ccc(C2=C(c3ccccc3)C(=O)OC2)cc1 [ROFECOXIB]																Activity [23]: 78.95%; Activity [24]: 2.92 mm
COc1ccc2c(c1)c(CC(=O)O)c(C)n2C(=O)c1ccc(Cl)cc1 [INDOMETHACIN]							2.2 mg/kg									Activity [1]: 75%; Activity [5]: 19.4 mm

Continued, in another order:

EC50 [14]	Structure (SMILES)	Activity [3]	Activity [4]	Activity [6]	Activity [8]	Activity [9]	ED50 [10]	Activity [15]	Activity [16]	Activity [17]	Activity [18]	Activity [19]	Activity [20]	Activity [21]	Activity [22]	other results
3.7 mM	CCCCCn1c(CCC)nc2cc(NS(C)(=O)=O)ccc21	79.1%	66.5%	72.8%	58%	32.7%	2.55 mg/kg	15.4%								Activity [1]: 86.36%; Activity [2]: 0.25 mm; Activity [5]: 0.5 mm; Activity [7]: 1.01 mm; Activity [11]: Non-Toxic; Activity [12]: 95.64%; Activity [13]: 48.18%
7.4 mM	O=C1O[C@H]([C@@H](O)CO)C(O)=C1O [ASCORBIC ACID]	69.4%	60.8%	65.2%	39.8%	15.5%		6.8%								
> 50 mM	CCCCn1c(CCC)nc2cc([N+](=O)[O-])ccc21	45.4%	16.8%	29.2%	6.8%	2.5%	4.79 mg/kg	0.6%	1.04 mm	29.55%	0.35 mm	0.7 mm	47.73%	52.27%	Non-Toxic	
> 50 mM	CCCCCCn1c(CCC)nc2cc([N+](=O)[O-])ccc21	45.9%	17.9%	30.1%	6.8%	2.8%	3.97 mg/kg	0.9%	1.26 mm	51.87%	0.22 mm	0.54 mm	61.26%	78.25%	Non-Toxic	
4 mM	CCCCn1c(CCC)nc2cc(NS(C)(=O)=O)ccc21	73.5%	61.8%	70.3%	59.8%	31.3%	2.58 mg/kg	12.2%								Activity [1]: 86.36%; Activity [2]: 0.27 mm; Activity [5]: 0.51 mm; Activity [7]: 1.1 mm; Activity [11]: Non-Toxic; Activity [12]: 92.73%; Activity [13]: 43.64%
18.2 mM	CCCCn1c(CCC)nc2cc(N)ccc21	62.5%	44.8%	55.6%	29.9%	15.4%	5.52 mg/kg	6.3%	1.13 mm	59.09%	0.28 mm	0.54 mm	56.82%	59.09%	Non-Toxic	
5.1 mM	CCCCCCn1c(CCC)nc2cc(NS(C)(=O)=O)ccc21	75.4%	66.5%	69.6%	49.7%	29.2%	2.45 mg/kg	10.6%								Activity [1]: 86.36%; Activity [2]: 0.2 mm; Activity [5]: 0.69 mm; Activity [7]: 1.02 mm; Activity [11]: Non-Toxic; Activity [12]: 97.62%; Activity [13]: 50.18%
> 50 mM	CCCCCn1c(CCC)nc2cc([N+](=O)[O-])ccc21	39.8%	10.7%	20.8%	5.8%	2.1%	4.8 mg/kg	0.4%	1.03 mm	63.64%	0.33 mm	0.69 mm	68.18%	68.18%	Non-Toxic	
